From ChEMBL document CHEMBL1147851, “Novel class of arylpiperazines containing N-acylated amino acids: their synthesis, 5-HT1A, 5-HT2A receptor affinity, and in vivo pharmacological evaluation” (Bioorg Med Chem, 2007)
pKi: −log10 of the molar value. Calls of active or inactive are those of the source. The calls are words filed in the database; no cut-off is given here.

Assays:
Mus musculus [1] = species: Mus musculus; experiment: Decrease in body temperature in C57BL/6J mouse; type: functional, organism-based
[2] = biological target: T1, 5-hydroxytryptamine receptor 1A (Rattus norvegicus, UniProt P19327); experiment: Displacement of [3H]8-OH-DPAT from serotonin 5HT1A receptor in rat brain hippocampus; type: tissue-based
T1 sequence (P19327 whole entry): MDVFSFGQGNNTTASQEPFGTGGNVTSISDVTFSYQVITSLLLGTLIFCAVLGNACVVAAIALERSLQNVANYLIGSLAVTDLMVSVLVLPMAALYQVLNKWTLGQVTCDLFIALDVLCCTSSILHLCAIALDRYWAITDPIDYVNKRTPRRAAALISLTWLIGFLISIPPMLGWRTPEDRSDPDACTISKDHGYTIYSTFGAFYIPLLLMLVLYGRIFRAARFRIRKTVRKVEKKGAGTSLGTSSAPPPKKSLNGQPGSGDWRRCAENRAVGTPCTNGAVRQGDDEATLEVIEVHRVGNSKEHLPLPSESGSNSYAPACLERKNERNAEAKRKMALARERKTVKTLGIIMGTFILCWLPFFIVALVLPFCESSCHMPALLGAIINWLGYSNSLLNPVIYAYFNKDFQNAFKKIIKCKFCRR
Outline: (§1)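 Full competition binding with 8–10 drug concentrations (10^-10–10^-3 M), each in triplicate. Ki was derived from at least three experiments.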

[3] = biological target: 5-hydroxytryptamine receptor 2A (Rattus norvegicus, UniProt P14842); experiment: Displacement of [3H]ketanserin from serotonin 5HT2A receptor in rat brain cortex; type: tissue-based; outline: as §1
5-hydroxytryptamine receptor 2A, sequence (P14842 whole entry): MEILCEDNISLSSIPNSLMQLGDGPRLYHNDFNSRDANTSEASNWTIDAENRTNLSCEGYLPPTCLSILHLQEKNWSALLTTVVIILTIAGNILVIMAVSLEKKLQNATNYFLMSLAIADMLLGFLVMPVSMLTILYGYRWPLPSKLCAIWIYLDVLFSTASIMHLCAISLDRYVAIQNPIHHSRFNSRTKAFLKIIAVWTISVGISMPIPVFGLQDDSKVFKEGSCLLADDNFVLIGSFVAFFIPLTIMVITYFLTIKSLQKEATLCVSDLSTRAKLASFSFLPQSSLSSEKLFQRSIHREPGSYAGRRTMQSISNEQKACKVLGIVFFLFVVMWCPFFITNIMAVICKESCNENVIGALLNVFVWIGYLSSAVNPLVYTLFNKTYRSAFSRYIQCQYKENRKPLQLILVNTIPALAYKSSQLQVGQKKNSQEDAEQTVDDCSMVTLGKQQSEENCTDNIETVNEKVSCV

D(2) dopamine receptor = D(2) dopamine receptor (Rattus norvegicus, UniProt P61169); experiment: Displacement of [3H]spiperone from dopaminergic D2 receptor in rat striatal membrane; type: cell membranes, Striatum
D(2) dopamine receptor, sequence (P61169 whole entry): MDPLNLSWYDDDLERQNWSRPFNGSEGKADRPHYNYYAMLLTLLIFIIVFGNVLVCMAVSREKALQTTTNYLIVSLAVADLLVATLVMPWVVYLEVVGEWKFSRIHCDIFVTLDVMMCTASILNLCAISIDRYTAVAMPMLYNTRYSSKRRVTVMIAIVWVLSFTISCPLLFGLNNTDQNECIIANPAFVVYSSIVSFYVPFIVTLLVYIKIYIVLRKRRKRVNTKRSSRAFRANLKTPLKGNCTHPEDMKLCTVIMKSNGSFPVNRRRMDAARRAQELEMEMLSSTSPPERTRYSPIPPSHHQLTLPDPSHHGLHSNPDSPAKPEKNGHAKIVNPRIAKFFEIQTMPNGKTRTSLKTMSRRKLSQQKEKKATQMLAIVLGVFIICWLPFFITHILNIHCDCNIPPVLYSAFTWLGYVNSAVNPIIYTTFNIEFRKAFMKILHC
Outline: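 Rat striatal membranes incubated with [3H]spiperone, with 50 nM ketanserin added to block 5-HT2A sites. Nonspecific binding was defined with 5 μM (±)-butaclamol. Incubation 30 min at 37 °C, stopped by vacuum filtration, washed with 50 mM potassium phosphate pH 7.4, counted by liquid scintillation. Estimated Ki (Cheng–Prusoff) came from two concentrations (0.1, 1 μM) in triplicate, three experiments.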

Mus musculus [4] = species: Mus musculus; experiment: Effect on body temperature in Swiss Albino mouse; type: functional, organism-based
Outline: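 Male Albino Swiss mice received the agent alone ip as a suspension in 1% aqueous Tween 80. Rectal body temperature was read at 30, 60, 90 and 120 min after dosing and expressed as Δt from the basal value taken at the start. Six to ten animals per dose.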

Mus musculus [5] = experiment: Anxiolytic-like activity in Swiss Albino mouse at 5 mg/kg by four plate test; type: functional
Outline: (§2)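 Four-plate test in male Albino Swiss mice, dosed ip 30 or 60 min before testing. After 15 s of exploration, each plate-to-plate crossing triggered a 0.5 s, 120 V floor shock, with no new shock for the next 3 s. Punished crossings were counted over 60 s. n = 10 per group; ANOVA with Dunnett's test.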

Mus musculus [6] = experiment: Anxiolytic-like activity in Swiss Albino mouse at 10 mg/kg by four plate test; type: functional; outline: as §2
Mus musculus [7] = experiment: Anxiolytic-like activity in Swiss Albino mouse at 20 mg/kg by four plate test; type: functional; outline: as §2
[8] = biological target: T2, 5-hydroxytryptamine receptor 1A (Mus musculus) (UniProt Q64264); experiment: Antagonist activity at 5-HT1A receptor in Swiss Albino mouse assessed as decrease in 8-OH-DPAT induced body temperature; type: functional
T2 sequence (whole entry): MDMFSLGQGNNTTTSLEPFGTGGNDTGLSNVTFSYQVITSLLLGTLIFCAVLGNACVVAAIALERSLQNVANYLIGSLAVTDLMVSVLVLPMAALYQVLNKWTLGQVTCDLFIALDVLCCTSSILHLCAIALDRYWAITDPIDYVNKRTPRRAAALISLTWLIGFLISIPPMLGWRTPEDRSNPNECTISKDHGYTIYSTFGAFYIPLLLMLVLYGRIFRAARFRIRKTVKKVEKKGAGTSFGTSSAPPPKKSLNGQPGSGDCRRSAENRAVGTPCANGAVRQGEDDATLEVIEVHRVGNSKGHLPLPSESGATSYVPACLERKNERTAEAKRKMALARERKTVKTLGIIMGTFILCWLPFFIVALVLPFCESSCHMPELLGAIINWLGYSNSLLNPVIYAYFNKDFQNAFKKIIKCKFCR
Outline: (§3)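 Male Albino Swiss mice. 8-OH-DPAT 5 mg/kg sc induced hypothermia. Test agents were suspended in 1% aqueous Tween 80 and given ip 45 min before 8-OH-DPAT. Rectal temperature was taken 15, 30, 45 and 60 min after 8-OH-DPAT and expressed as change (Δt) from basal temperature. Six to ten animals per dose.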

Mus musculus [9] = experiment: Antidepressant-like activity in Swiss Albino mouse at 10 mg/kg by forced swimming test; type: functional
Outline: (§4)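 Porsolt forced swim in male Albino Swiss mice, agents given ip (1% Tween 80 suspension) 30 min beforehand. Mice were placed in a cylinder 10 cm wide holding 6 cm of water at 23–25 °C for 6 min. Floating immobility was timed over the last 4 min. n = 9-10 per group; ANOVA with Dunnett's test.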

Mus musculus [10] = experiment: Antidepressant-like activity in Swiss Albino mouse at 20 mg/kg by forced swimming test; type: functional; outline: as §4
Mus musculus [11] = experiment: Antidepressant-like activity in C57BL/6J mouse at 5 mg/kg by tail suspension test; type: functional
Mus musculus [12] = experiment: Antidepressant-like activity in C57BL/6J mouse at 10 mg/kg by tail suspension test; type: functional
Outline: (§5)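 Tail suspension in male C57BL/6J mice (22–23 g), dosed ip in 1% Tween 80 suspension 30 min before the test. Each mouse hung by adhesive tape about 1 cm from the tail tip, 75 cm above the floor. Total immobility, meaning no limb or body movement except breathing, was scored manually over 6 min. n = 9-10 per group; one-way ANOVA then Dunnett's test.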

Mus musculus [13] = experiment: Antidepressant-like activity in C57BL/6J mouse at 20 mg/kg by tail suspension test; type: functional; outline: as §5
Mus musculus [14] = experiment: Anxiolytic-like activity in Swiss Albino mouse at 2.5 mg/kg by four plate test; type: functional
Outline: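 Male Albino Swiss mice (24–28 g), each used once, 10 per dose group. Dosing ip at 10 mL/kg, 30 or 60 min before testing depending on agent; tested compounds given as suspensions in 1% aqueous Tween 80. Four-metal-plate floor; 15 s exploration, then each plate-to-plate crossing shocked (120 V, 0.5 s), no new shock for 3 s if still running. Punished crossings counted over 60 s; one-way ANOVA, Dunnett's test.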

[15] = biological target: T2, 5-hydroxytryptamine receptor 1A (Mus musculus); experiment: Activity at 5HT1A receptor in Swiss Albino mouse assessed as decrease in 8-OH-DPAT induced body temperature; type: functional; conditions: filed as agonist; outline: as §3
Mus musculus [16] = experiment: Antidepressant-like activity in Swiss Albino mouse at 2.5 mg/kg by forced swimming test; type: functional; outline: as §4
Mus musculus [17] = experiment: Antidepressant-like activity in Swiss Albino mouse at 5 mg/kg by forced swimming test; type: functional; outline: as §4
Mus musculus [18] = species: Mus musculus; experiment: Reduction in spontaneous locomotor activity in Swiss Albino mouse; type: functional, organism-based
Outline: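 Male Albino Swiss mice dosed ip were placed singly in photoresistor actometers (24 cm diameter, two light beams). Beam crossings were counted over the first 6 min and over a 30-min session. ANOVA with Dunnett's test.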

Mus musculus [19] = species: Mus musculus; experiment: Decrease in body temperature in Albino Swiss mouse

Row | Structure (SMILES) | pKi [2] | pKi [3] | pKi (D(2) dopamine receptor) | Activity (Mus musculus [5]) | other results
1 | COc1ccccc1N1CCN(CCCCNC(=O)[C@@H]2CCCN2C(=O)C2CCCCC2)CC1 | 7.72 | 6.00 | 5.44 | – | Activity (Mus musculus [1]): Active
2 | O=C(CC1CC2CCC1C2)N[C@H]1CC(=O)N(CCCCN2CCN(c3cccc(Cl)c3)CC2)C1=O (stereo not given in full) | 7.68 | 8.38 | 6.11 | – | Activity (Mus musculus [4]): inactive
3 | O=C1C[C@H](NC(=O)C23CC4CC(CC(C4)C2)C3)C(=O)N1CCCCN1CCN(c2cccc(Cl)c2)CC1 | 7.33 | 7.60 | 4.67 | 4.6 | Activity (Mus musculus [6]): 5.1; Activity (Mus musculus [7]): 5.6; Activity [8]: Active
4 | O=C1CCC(=O)N1CCCCN1CCN(c2cccc(Cl)c2)CC1 | 7.49 | 6.92 | 5.11 | – | –
5 | COc1ccccc1N1CCN(CCCCN2C(=O)CCC2=O)CC1 | – | 5.82 | 6.31 | – | –
6 | CN(C)CCCN1c2ccccc2CCc2ccccc21 [IMIPRAMINE] | – | – | – | – | Activity (Mus musculus [9]): 149.1 s; Activity (Mus musculus [10]): 107.8 s; Activity (Mus musculus [11]): 147.4 s; Activity (Mus musculus [12]): 102.5 s; Activity (Mus musculus [13]): 90.2 s
7 | CN1C(=O)CN=C(c2ccccc2)c2cc(Cl)ccc21 [DIAZEPAM] | – | – | – | 6.7 | Activity (Mus musculus [14]): 6.8
8 | COc1ccccc1N1CCN(CCCCN2C(=O)C[C@H](NC(=O)C3CCCCC3)C2=O)CC1 | 7.72 | 6.74 | 5.68 | 6.6 | Activity [15]: Agonist; Activity (Mus musculus [14]): 4.7; Activity (Mus musculus [6]): 7; Activity (Mus musculus [7]): 7.5; Activity (Mus musculus [16]): 131.6 s; Activity (Mus musculus [17]): 110 s; Activity (Mus musculus [9]): 102 s; Activity (Mus musculus [10]): 128.1 s; Activity (Mus musculus [11]): 147.9 s; Activity (Mus musculus [12]): 129.1 s; Activity (Mus musculus [13]): 116.1 s; Activity (Mus musculus [18]): inactive
9 | O=C(N[C@H]1CC(=O)N(CCCCN2CCN(c3cccc(Cl)c3)CC2)C1=O)C1CCCC1 | 7.55 | 7.33 | 4.90 | – | Activity (Mus musculus [19]): Active
10 | COc1ccccc1N1CCN(CCCCN2C(=O)C[C@H](NC(=O)C34CC5CC(CC(C5)C3)C4)C2=O)CC1 | 8.40 | 6.76 | 5.75 | – | Activity (Mus musculus [19]): Active
11 | COc1ccccc1N1CCN(CCCCN2C(=O)C[C@H](NC(=O)CC3CC4CCC3C4)C2=O)CC1 (stereo not given in full) | 8.05 | 7.33 | 6.06 | – | Activity (Mus musculus [19]): Active
12 | COc1ccccc1N1CCN(CCCCN2C(=O)C[C@H](NC(=O)C3CCCC3)C2=O)CC1 | 7.64 | 6.32 | 6.04 | 3.4 | Activity [15]: Agonist; Activity (Mus musculus [6]): 5.2; Activity (Mus musculus [7]): 6; Activity (Mus musculus [17]): 133.4 s; Activity (Mus musculus [9]): 123.3 s; Activity (Mus musculus [10]): 103 s; Activity (Mus musculus [18]): Active
13 | O=C(N[C@H]1CC(=O)N(CCCCN2CCN(c3cccc(Cl)c3)CC2)C1=O)C1CCCCC1 | 7.59 | 8.19 | 5.67 | – | Activity (Mus musculus [4]): inactive
